Assay results: ChEMBL document CHEMBL1147378, “Further lupane lactones from Kokoona ochracea” (1993)
Values after ≈ are worked out from the molar mass of the structure shown.

Experiments:
SK-MEL-2 = experiment: Cytotoxicity against human SK-MEL-2 cells after 72 hrs; type: functional; settings: SK-MEL-2, 72 h, read-out: ED50 (the source's name)
How it was run: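 MEL-2 cells kept in a closed container. Treated in triplicate at four concentrations (0.16–20 μg/ml), DMSO 0.5% v/v final. Incubation 72 h at 37° without CO2. Cells fixed with cold 50% TCA, stained with sulforhodamine B, dye solubilized in 10 mM Tris, OD 515 nm. ED50 derived from averaged % of DMSO-only controls.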

HT-1080 = experiment: Cytotoxicity against human HT1080 cells after 48 hrs; type: functional; settings: HT-1080, 48 h, read-out: ED50 (the source's name)
How it was run: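 HT-1080 cells exposed in triplicate to four concentrations (0.16–20 μg/ml) of compound from DMSO stock (0.5% v/v final). Incubation 48 h at 37° under 5% CO2. Read-out by cold 50% TCA fixation, sulforhodamine B staining and Tris-solubilized OD at 515 nm. ED50 derived from averaged % of DMSO-only controls.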

Lu1 = experiment: Cytotoxicity against human Lu1 cells after 72 hrs; type: functional; settings: Lu1, 72 h, read-out: ED50 (the source's name)
How it was run: (§1)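 Cells in media with penicillin, streptomycin, fungizone and NaHCO3, pH 7.1–7.2. Compounds dissolved in DMSO (0.5% v/v final) and tested in triplicate at four concentrations (0.16–20 μg/ml). Incubation 72 h at 37° under 5% CO2. Cells fixed in cold 50% TCA and stained with sulforhodamine B. Bound dye solubilized in 10 mM Tris base, OD read at 515 nm. ED50 taken from averaged % of DMSO-only controls.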

A-431 = experiment: Cytotoxicity against human A431 cells after 72 hrs; type: functional; settings: A-431, 72 h, read-out: ED50 (the source's name); how it was run: as §1
LNCaP = experiment: Cytotoxicity against human LNCAP cells after 72 hrs; type: functional; settings: read-out: ED50 (the source's name); how it was run: as §1
[1] = Cytotoxicity against human BC1 cells after 72 hrs; type: functional; settings: BC1, 72 h, read-out: ED50 (the source's name); how it was run: as §1
KB = experiment: Cytotoxicity against human KB cells after 72 hrs; type: functional; settings: read-out: ED50 (the source's name); how it was run: as §1
[2] = Cytotoxicity against human multidrug-resistant KBV1 cells in presence of vinblastine after 72 hrs; type: functional; settings: KB-V1, 72 h, read-out: ED50 (the source's name)
Col2 = experiment: Cytotoxicity against human Col2 cells after 72 hrs; type: functional; settings: Col2, 72 h, read-out: ED50 (the source's name); how it was run: as §1
ZR-75-1 = experiment: Cytotoxicity against human ZR-75-1 cells after 72 hrs; type: functional; settings: ZR-75-1, 72 h, read-out: ED50 (the source's name); how it was run: as §1
P388 = experiment: Cytotoxicity against mouse P388 cells after 48 hrs; type: functional; settings: P388, 48 h, read-out: ED50 (the source's name)
How it was run: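 Murine P-388 cells grown in medium without fungizone. Treated in triplicate at four concentrations (0.16–20 μg/ml), DMSO 0.5% v/v final. Incubation 48 h at 37° under 5% CO2. Fixed with 20% TCA, stained with sulforhodamine B, Tris-solubilized OD read at 515 nm. ED50 derived from averaged % of DMSO-only controls.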

[3] = Cytotoxicity against human U373 cells after 96 hrs; type: functional, U-373MG ATCC; settings: U373 MG, read-out: ED50 (the source's name)
How it was run: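 U373 cells grown in medium without fungizone. Treated in triplicate with four concentrations (0.16–20 μg/ml), DMSO 0.5% v/v final. Incubation 96 h at 37° under 5% CO2. Sulforhodamine B protein stain after cold 50% TCA fixation, OD 515 nm. ED50 derived from averaged % of DMSO-only controls.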

[4] = Cytotoxicity against human multidrug-resistant KBV1 cells in absence of vinblastine after 72 hrs; type: functional; settings: KB-V1, 72 h, read-out: ED50 (the source's name); how it was run: as §1

SMILES | EC50 (SK-MEL-2) [µg/mL] | EC50 (HT-1080) [µg/mL] | EC50 (Lu1) [µg/mL] | EC50 (A-431) [µg/mL] | EC50 (LNCaP) [µg/mL] | EC50 [1] [µg/mL] | EC50 (KB) [µg/mL] | EC50 [2] [µg/mL] | EC50 (Col2) [µg/mL] | EC50 (ZR-75-1) [µg/mL] | EC50 (P388) [µg/mL] | EC50 [3] [µg/mL] | EC50 [4] [µg/mL]
CC1(C)C(=O)CC[C@]2(C)[C@H]3CC[C@H]4[C@@H]5[C@H]6[C@@H](C[C@]5(C)CC[C@@]4(C)[C@]3(C)CC[C@@H]12)OC(=O)[C@@]6(O)CO [OCHRACEOLIDE D] | > 20 | 14.7 (≈ 30.2 µM) | > 20 | 9.5 (≈ 19.5 µM) | 15.5 (≈ 31.8 µM) | > 20 | > 20 | > 20 | > 20 | > 20 | > 5 | 3.9 (≈ 8.01 µM) | > 20
CC(=O)OC[C@]1(OC(C)=O)C(=O)O[C@@H]2C[C@]3(C)CC[C@]4(C)[C@@H](CC[C@@H]5[C@@]6(C)CCC(=O)C(C)(C)[C@@H]6CC[C@]54C)[C@@H]3[C@@H]21 | 6.2 (≈ 10.9 µM) | > 20 | > 20 | > 20 | > 20 | > 20 | 16.8 (≈ 29.4 µM) | 6.7 | > 20 | 11.5 (≈ 20.1 µM) | 4.8 (≈ 8.41 µM) | > 20 | 18.3 (≈ 32.1 µM)
CC(=O)OC[C@]1(O)C(=O)O[C@@H]2C[C@]3(C)CC[C@]4(C)[C@@H](CC[C@@H]5[C@@]6(C)CCC(=O)C(C)(C)[C@@H]6CC[C@]54C)[C@@H]3[C@@H]21 | 20 (≈ 37.8 µM) | > 20 | > 20 | > 20 | > 20 | > 20 | 16.7 (≈ 31.6 µM) | 11.7 | > 20 | > 20 | 4.6 (≈ 8.7 µM) | > 20 | 14.6 (≈ 27.6 µM)
C=C1C(=O)O[C@@H]2C[C@]3(CO)CC[C@]4(C)[C@@H](CC[C@@H]5[C@@]6(C)CCC(=O)C(C)(C)[C@@H]6CC[C@]54C)[C@@H]3[C@H]12 [OCHRACEOLIDE E] | 11.9 (≈ 25.4 µM) | 12.2 (≈ 26 µM) | > 20 | > 20 | > 20 | > 20 | > 20 | > 20 | > 20 | 18.8 (≈ 40.1 µM) | > 5 | 8.6 (≈ 18.3 µM) | > 20
